Assay results reported in publication PMC8317130 (Journal of medicinal chemistry, 2020).
Values after ≈ are worked out from the molar mass of the structure shown. “Also recorded” adds a separate entry of the source. Read-outs that look alike come from different tables or passages of the source. One block for each compound: values may come before it.

Key:
E. faecium HM-965 = assay: MIC, broth microdilution; assay type: cell-based
Outline: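 MIC by CLSI broth microdilution against E. faecium HM-965. Cells grown overnight on trypticase soy agar at 37 °C, set to 0.5 McFarland, and diluted in TSB to about 5 × 10^5 CFU/mL. Compounds from 10 mg/mL DMSO stocks serially diluted in plates.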

[1] = Bi-directional Caco-2 permeability; assay type: in vitro ADME, human; settings: human, Caco-2
Outline: (§1)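 Bidirectional (A→B and B→A) transport across Caco-2 monolayers, run by a contract lab. Donor/receiver pH 6.5/7.4. Concentrations measured as chromatographic peak areas. Papp (10^-6 cm/s) derived from end-point receiver concentration, incubation time, monolayer area and mid-point donor concentration. Recovery (%) = donor plus receiver amounts at end, relative to donor amount at time zero.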

Caco-2 [2] = assay: Bi-directional Caco-2 permeability; assay type: in vitro ADME, human
Outline: as §1

E. faecium ATCC 700221 = assay: Time-kill assay; assay type: cell-based; settings: 5× MIC, 24 hours, 37 °C
Aqueous solubility = assay type: physicochemical; settings: for solubility at 24 h: PBS buffer, pH 7.4
[3] = In vivo pharmacokinetics, oral gavage; set-up: species or system mice; settings: male, ICR, mouse, plasma, 10 mg/kg
panel of VRE isolates = assay: MIC50/MIC90 over panel of eleven VRE clinical isolates; assay type: cell-based, E. faecium, E. faecalis; settings: Enterococcus
VRE strains = assay: MIC in ambient air versus 5% CO2 on representative enterococcal strains; assay type: cell-based, Enterococcus; settings: five representative enterococcal strains
Outline: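 CLSI broth microdilution. Enterococci grown overnight on trypticase soy agar at 37 °C, adjusted to 0.5 McFarland, then diluted in TSB to about 5 × 10^5 CFU/mL. Compounds from 10 mg/mL DMSO stocks serially diluted.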

plasma protein = settings: cited from earlier work
Caco-2 [4] = settings: cited from earlier work

Structure (SMILES): CC(=O)Nc1ncc(S(N)(=O)=O)s1 [Compound 34, N-(5-sulfamoylthiazol-2-yl)acetamide]
anti-VRE activity (in words) (E. faecium HM-965): abrogated activity against VRE; also recorded: complete loss of anti-VRE activity

Structure (SMILES): NS(=O)(=O)c1nnc(NCC2CCCCC2)s1 [Compound 30, 5-((cyclohexylmethyl)amino)-1,3,4-thiadiazole-2-sulfonamide]
anti-VRE activity (in words) (E. faecium HM-965): inactive against VRE

recovery [1]: 83% | concentration of molecule in the receiver chambers (Caco-2 [2]; Caco-2 permeability assay): below the limit of detection | maximum solubility relative to MIC against E. faecium HM-965 (Aqueous solubility): approximately 40 fold | solubility at 24 h (Aqueous solubility): 39 µg/mL (≈ 127 µM)
Structure (SMILES): NS(=O)(=O)c1nnc(NC(=O)CN2CCOCC2)s1 [Compound 26, 2-(Morpholin-1-yl)-N-(5-sulfamoyl-1,3,4-thiadiazol-2-yl)acetamide]
bacteriostatic or bactericidal activity (E. faecium ATCC 700221): bacteriostatic

Structure (SMILES): CC(=O)Nc1nnc(S(C)(=O)=O)s1 [Compound 33, N-(5-(Methylsulfonyl)-1,3,4-thiadiazol-2-yl)acetamide]
anti-VRE activity (in words) (E. faecium HM-965): abolished the anti-VRE activity; also recorded: inactive against VRE strains; also recorded: complete loss of activity

net transport (A➔B) (Caco-2 [2]; Caco-2, pH 6.5/7.4): 0.46 | concentration at 1440 min [3]: 0 ng/mL | maximum solubility relative to MIC against E. faecium HM-965 (Aqueous solubility): approximately 1500 fold | solubility at 24 h (Aqueous solubility): 10.4 µg/mL (≈ 32.7 µM) | MIC90 (panel of VRE isolates; read-out: MIC90 converted to molar cellular potency): 0.0942 µM
Structure (SMILES): NS(=O)(=O)c1nnc(NC(=O)CCC2CCCCC2)s1 [Compound 22, 3-Cyclohexyl-N-(5-sulfamoyl-1,3,4-thiadiazol-2-yl)propanamide]
bacteriostatic or bactericidal activity (E. faecium ATCC 700221): bacteriostatic

Structure (SMILES): CN[C@H](CC(C)C)C(=O)N[C@H]1C(=O)N[C@@H](CC(N)=O)C(=O)N[C@H]2C(=O)N[C@H]3C(=O)N[C@H](C(=O)N[C@H](C(=O)O)c4cc(O)cc(O)c4-c4cc3ccc4O)[C@H](O)c3ccc(c(Cl)c3)Oc3cc2cc(c3O[C@@H]2O[C@H](CO)[C@@H](O)[C@H](O)[C@H]2O[C@H]2C[C@](C)(N)[C@H](O)[C@H](C)O2)Oc2ccc(cc2Cl)[C@H]1O [vancomycin, reference compound]
MIC90 (panel of VRE isolates): > 64 µg/mL

Structure (SMILES): NS(=O)(=O)c1nnc(NC(=O)CC2CCCCC2)s1 [Compound 20, 2-Cyclohexyl-N-(5-sulfamoyl-1,3,4-thiadiazol-2-yl)acetamide]
activity against VRE strains in presence of 5% CO2 (VRE strains): inactive

Structure (SMILES): CC(=O)Nc1ccc(S(N)(=O)=O)cc1 [Compound 35, N-(4-sulfamoylphenyl)acetamide]
anti-VRE activity (in words) (E. faecium HM-965): complete loss of activity

Structure (SMILES): CC(=O)Nc1nnc(S(N)(=O)=O)s1 [AZM, N-(5-sulfamoyl-1,3,4-thiadiazol-2-yl)acetamide]
bacteriostatic or bactericidal activity (E. faecium ATCC 700221): bacteriostatic | plasma protein binding (plasma protein): over 90% | Papp A → B (Caco-2 [4]; Caco-2, pH 6): 0.19^f 10^−6 cm/sec | Papp B → A (Caco-2 [4]; Caco-2, pH 6): 0.77^f 10^−6 cm/sec | apparent permeability coefficient, Papp, low-permeable drug class (Caco-2 [4]; Caco-2): < 5e+06 cm/s | net transport (A➔B) with P-gp inhibitors (Caco-2 [4]; Caco-2): up to 1.92 | net transport (A➔B) (Caco-2 [4]): 0.24 | activity against VRE strains in presence of 5% CO2 (VRE strains): inactive

Structure (SMILES): CC(=O)NC[C@H]1CN(c2ccc(N3CCOCC3)c(F)c2)C(=O)O1 [linezolid, reference compound]
bacteriostatic or bactericidal activity (E. faecium ATCC 700221): bacteriostatic
